Screening results deposited in PubChem BioAssay by several laboratories.
Rows were chosen to be rich in hits. Some 9.2% of all compounds tested hit in one or more screens of this group.
bCat KO growth: beta-catenin-lacking colon tumor cell growth suppression; HCT116 beta-catenin knockout viability, CellTiter-Glo, 60 h; stronger effect = lower value; 140,000 tested, 1.5% active; AID 818; viability, % at 10 µM;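 active means viability at or under a set limit, the compound median less 4 SD, cut at about 6% in these data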;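 further: 0% = Hyamine 1622 control at 20 µM and 100% = untreated cell control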
Dynein cargo inh: dynein cargo transport inhibition; 3617.4 mouse cells, GR-EGFP nuclear translocation imaging; test concentration mostly 20 µM; stimulated with dexamethasone, 1 µM; stronger effect = lower value; z-score, hits read low; 220,000 tested, 0.47% active;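 active means plate z-score of nuclear minus cytoplasmic receptor signal below a set negative limit, without overly bright fluorescence or cell loss, cut at about -3.5 in these data, passing the limit was not always enough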;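 further: z-score of nuclear minus cytoplasmic ring GR-EGFP intensity difference per well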
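Buffer or medium: tetracycline-free induction medium containing charcoal-stripped FBS / Reagent: dexamethasone agonist, 1.0 µM final, for 30 min / Technique: automated 10x imaging of fixed Hoechst-stained cells / Times: induction 48 h, compound 1 h, agonist 30 min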
Autophagy HCS: autophagy modulation, high-content screen | 190,000 tested, 0.98% active | MEF GFP-LC3 puncta imaging; test concentration mostly 10 µM | calls only at 10 µM (by protocol) | AID 463193;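 active means percentage of spot-positive cells more than 3 SD above its plate mean, without a fluorescence outlier flag or 80% toxicity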;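 further: spot-positive cell cutoff set from DMSO-treated cells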
PTEN del growth: suppresses growth of cells with PTEN deletion. HCT116 PTEN-null viability, CellTiter-Glo, 60 h; stronger effect = lower value. 140,000 tested, 1.2% active. viability, % at 10 µM;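 active means viability at or below a set limit, 4 SD under the median of all tested compounds, cut at about 3.7% in these data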;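 further: PTEN knockout HCT116 line with beta catenin targeted HCT116 as companion control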
L major viab: Leishmania major promastigote growth inhibition; 200,000 tested, 9% active; Leishmania major promastigotes, resazurin fluorescence viability; AID 1063; inhibition, % at 10 µM; in the data active means inhibition above about 50%;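 further: promastigotes grown with compound for 44 hours at 28 °C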
Starred values were filed as active, the others as inactive.

CCCCN(CC)S(=O)(=O)c1ccc(C(=O)Nc2nnc(-c3ccccc3Cl)o2)cc1 was read as bCat KO growth 16, Dynein cargo inh -0.61, Autophagy HCS inactive, PTEN del growth 16 and L major viab 99*.
CN1CCN(C2=Cc3ccccc3Sc3cc(F)ccc32)CC1 was read as bCat KO growth 20, Dynein cargo inh -1.3, Autophagy HCS inactive, PTEN del growth 19 and L major viab 100*.
CC(C)C1CC(CCNCc2ccc(N(C)C)cc2)(c2ccccc2)CCO1 (centres undefined) was read as bCat KO growth 2.3*, Dynein cargo inh 0.37, Autophagy HCS inactive, PTEN del growth 2.6* and L major viab 98*.
Screening Cn1c(SCC(=O)O)nnc1-c1ccc2ncccc2c1 returned Dynein cargo inh 0.48.
`Cc1cc(C)c(OCCCCN2CCC(C)CC2)c(Br)c1` gave Dynein cargo inh -0.27, Autophagy HCS inactive and L major viab 98*.
For C/C(=N\NC(=O)c1c[nH]c2ccccc12)c1ccco1 the results were bCat KO growth 86, Dynein cargo inh -0.78, Autophagy HCS inactive, PTEN del growth 98 and L major viab 45.
S=C(Nc1ccc(Cc2ccncc2)cc1)Nc1cccc(Cl)c1 was read as Dynein cargo inh -0.79, Autophagy HCS inactive and L major viab 1.
Screening CN(C)Cc1c(O)ccc2oc(Cc3ccccc3)cc12 returned bCat KO growth 54, Dynein cargo inh 0.31, Autophagy HCS inactive, PTEN del growth 58 and L major viab 77*.
For CCC(C)c1ccc2oc(-c3ccc(NC(=O)c4ncn[nH]4)cc3)nc2c1 (centres undefined) the results were bCat KO growth 67, Dynein cargo inh -0.47, Autophagy HCS inactive, PTEN del growth 78 and L major viab 65*.
`CN1CCCC2(CCCN(Cc3nc(Cc4cccc(C(F)(F)F)c4)no3)C2)C1` (centres undefined) gave Dynein cargo inh -1.1, Autophagy HCS inactive and L major viab 44.
Screening Cc1cccc(C)c1NC(=O)CSc1nnc(C)c(=O)[nH]1 returned Dynein cargo inh -0.73, Autophagy HCS inactive and L major viab 66*.
Cc1nn(C)cc1CN(C)S(=O)(=O)c1cccc([N+](=O)[O-])c1 was read as Dynein cargo inh -0.092, Autophagy HCS inactive and L major viab 7.
`CC(C)(C)NC(=O)c1ccc(Sc2ccccc2)c([N+](=O)[O-])c1` gave bCat KO growth 91, Dynein cargo inh 0.05, Autophagy HCS inactive, PTEN del growth 78 and L major viab 3.
Clc1ccc(C2=C3CCCCn4c(-c5ccccc5)c[n+](c43)C2)cc1 was read as bCat KO growth 6, Dynein cargo inh -2.8, Autophagy HCS active, PTEN del growth 5 and L major viab 100*.
COC(=O)CSc1nnc(CNC(=O)c2cc(OC)cc(OC)c2)n1-c1ccc(F)cc1 was read as Dynein cargo inh 1.6, Autophagy HCS inactive and L major viab -6.
COC(=O)c1ccc(-c2ccco2)n1Cc1ccccc1Cl was read as bCat KO growth 91, Dynein cargo inh -0.84, Autophagy HCS inactive, PTEN del growth 87 and L major viab 0.
For O=C(c1ccco1)N1CCN=C1SCc1ccc(F)cc1 the results were bCat KO growth 115, Dynein cargo inh 0.029, Autophagy HCS inactive, PTEN del growth 108 and L major viab -9.
CSc1ccccc1NC(=O)CO/N=C(\C)c1cc2ccccc2o1 was read as bCat KO growth 87, Dynein cargo inh 1.3, Autophagy HCS inactive, PTEN del growth 92 and L major viab 95*.
`CCCCC(C(=O)NC(=O)NCc1ccccc1)N1C(=O)c2ccccc2C1=O` (centres undefined) gave bCat KO growth 102, Dynein cargo inh 0.24, Autophagy HCS inactive, PTEN del growth 105 and L major viab -2.
`CCOc1ccccc1N(CC(=O)N1CCOCC1)S(=O)(=O)c1ccc(SC)cc1` gave bCat KO growth 91, Dynein cargo inh -0.11, Autophagy HCS inactive, PTEN del growth 99 and L major viab -9.
`CCN(CC)S(=O)(=O)c1ccc(C(=O)Nc2nnc(NC(=S)Nc3ccccc3)s2)cc1` gave Dynein cargo inh 0.24.
CCOC(=O)/C(=N\Nc1ccccc1[N+](=O)[O-])c1csc(N)n1 was read as Dynein cargo inh -0.69, Autophagy HCS inactive and L major viab 52*.
COc1ccc(CCNC2CC(C)N(C)CC2C)cc1OC (centres undefined) was read as bCat KO growth 94, Dynein cargo inh 3.5, Autophagy HCS inactive, PTEN del growth 94 and L major viab 69*.
Screening Cc1ccc(-c2noc(CSc3nnc(Cc4cccs4)n3-c3ccccc3)n2)cc1 returned bCat KO growth 74, Dynein cargo inh -0.72, PTEN del growth 80 and L major viab 8.
Screening O=C(NC1(N2CCOCC2)CC1)c1ccc(Cl)cc1 returned Dynein cargo inh 0.48.
COc1ccc(C(=O)N2CCN(C3CCC(c4ccccc4)CC3)CC2)cc1OC (centres undefined) was read as bCat KO growth 84, Dynein cargo inh -0.5, Autophagy HCS inactive, PTEN del growth 76 and L major viab 88*.
`O=C(/C=C/c1ccc(OCc2ccccc2)c(OCc2ccccc2)c1)c1cccnc1` gave bCat KO growth 1.5*, Dynein cargo inh -2.4, Autophagy HCS inactive, PTEN del growth 1.6* and L major viab 100*.
For CC(C)(C)c1nc(SCC(=O)N2CCCC2)c2ccccc2n1 the results were Dynein cargo inh -0.33, Autophagy HCS inactive and L major viab 9.
`COc1cc2c(cc1OC)CN(c1nc(CN3CCCCC3)nc3sc4c(c13)CCCC4)CC2` gave bCat KO growth 22, Dynein cargo inh -1.1, Autophagy HCS inactive, PTEN del growth 19 and L major viab 99*.
`CCNC(=O)NC(=O)COC(=O)CCCSc1nc2ccccc2s1` gave bCat KO growth 95, Dynein cargo inh -0.05, Autophagy HCS inactive, PTEN del growth 86 and L major viab -4.
CCOC(=O)c1c(-c2ccccc2)oc2ccc(O)c(CN3CCN(C)CC3)c12 was read as bCat KO growth 7, Dynein cargo inh 0.45, Autophagy HCS inactive, PTEN del growth 9 and L major viab 89*.
`CCS(=O)(=O)NCC(c1cccnc1)N1CCN(c2ccccc2)CC1` (centres undefined) gave bCat KO growth 92, Dynein cargo inh -0.87, Autophagy HCS inactive, PTEN del growth 94 and L major viab 38.
Screening CCCCNC(=O)/C(=C\c1ccc([N+](=O)[O-])o1)NC(=O)c1ccccc1 returned Dynein cargo inh 2.3, Autophagy HCS inactive and L major viab 67*.
Screening CC(C)NC(=O)NC(=O)COC(=O)c1cc[n+]([O-])cc1 returned Dynein cargo inh -0.27, Autophagy HCS inactive and L major viab -1.
O=S(=O)(c1cccs1)N1CCC(CO)(Cc2cccc(F)c2)CC1 was read as Dynein cargo inh 0.13, Autophagy HCS inactive and L major viab 8.
`CCCN1CCN(S(=O)(=O)c2ccc(OC)c(Br)c2)CC1` gave bCat KO growth 90, Dynein cargo inh -0.15, Autophagy HCS inactive, PTEN del growth 95 and L major viab 96*.
